Assay outcomes: PubChem BioAssay, several laboratories
CHOP UPR activ: apoptotic UPR (CHOP) activation. CHO-CHOP luciferase reporter, luminescence; percent of tunicamycin response over DMSO baseline. activation, % at 10 µM. hit rate 0.34% among 330,000. AID 449763;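 active means at 10 µM dose, activation of 40% or more, normalized to positive control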;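 further: 100% = tunicamycin at 10 µg/mL and 0% = DMSO alone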
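System: CHO-CHOP luciferase reporter cell line | Buffer or medium: F12 medium containing 10% fetal bovine serum | Doses: One dose, 10 µM in 0.5% DMSO | Times: 6 h compound exposure at 37 °C after overnight seeding | Signal: Luciferase luminescence | Read-out: % activation vs tunicamycin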
UPR XBP1 act: adaptive UPR (XBP1) activation; CHO-XBP1 luciferase reporter, IRE1-XBP1 UPR activation, luminescence; percent of tunicamycin response, DMSO as zero; activation, % at 20 µM; hit rate 0.33% among 330,000;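 active means versus positive control, 20 µM dose yields 30% or more activation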;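 further: 100% = tunicamycin at 10 µg/mL and 0% = DMSO only wells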
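Material – CHO cell line with stable XBP1 luciferase reporter · Buffer or medium – F12 plus 10% FBS · Compound – single point, 20 µM final compound, 1% DMSO · Schedule – 16-18 h cell attachment at 37 °C, then 6 h compound exposure · Signal – Steady-Glo luminescence read · Benchmarks – high control tunicamycin 10 µg/mL final, low control DMSO vehicle only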
CHOP inhibitor: inhibitors of CHOP induction in ER stress response. CHO-K1 CHOP-promoter luciferase, tunicamycin-induced, 15-18 h. inhibition, % at 10 µM. hit rate 3.8% among 220,000. AID 2732;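 active means compounds that reduced the stress-induced luciferase reporter signal by more than about 70% of percent inhibition, limit read from the data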;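 further: 0% = tunicamycin plus vehicle and 100% = wells without tunicamycin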
NOD2-RIPK2 inh: NOD2-RIPK2 protein interaction inhibition | hit rate 0.38% among 360,000 | AID 624267 | inhibition, % at 4.98 µM | CHO BLA complementation NOD2-RIPK2, CCF4 ratio; in the data active means inhibition above about 21%;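 further: 0% = vehicle only and 100% = reference blocker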
Target sequence (O43353 whole entry, looked up): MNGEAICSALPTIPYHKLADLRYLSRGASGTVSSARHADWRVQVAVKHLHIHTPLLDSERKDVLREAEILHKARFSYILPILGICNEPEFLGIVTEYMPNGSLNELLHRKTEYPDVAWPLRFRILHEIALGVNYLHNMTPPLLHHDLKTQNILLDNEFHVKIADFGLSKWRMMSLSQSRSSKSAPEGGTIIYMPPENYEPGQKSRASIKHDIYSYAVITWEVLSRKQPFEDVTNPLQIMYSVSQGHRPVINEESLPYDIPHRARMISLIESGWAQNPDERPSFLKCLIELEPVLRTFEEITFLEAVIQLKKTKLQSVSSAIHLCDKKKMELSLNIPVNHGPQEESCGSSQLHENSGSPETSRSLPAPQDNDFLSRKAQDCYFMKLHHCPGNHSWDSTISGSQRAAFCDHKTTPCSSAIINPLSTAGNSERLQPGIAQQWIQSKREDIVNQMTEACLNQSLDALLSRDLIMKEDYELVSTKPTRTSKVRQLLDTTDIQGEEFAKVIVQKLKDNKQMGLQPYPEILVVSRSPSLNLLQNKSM
TLR4 MyD88 comp: blocks binding of human TLR4 to MyD88 | O00206+Q99836 | AID 861 | inhibition, % at 8.4 µM | hit rate 0.18% among 200,000 | HeLa CL3-4 TLR4/MyD88 BLA complementation, FRET ratio; in the data active means inhibition above about 25%;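 further: 0% = vehicle and 100% = reference inhibitor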
TLR9-MyD88 block: inhibitors of human TLR9-MyD88 binding; Q9NR96+Q99836; CHO BLA complementation TLR9-MyD88, CCF4 FRET ratio; inhibition, % at 4.98 µM; hit rate 0.21% among 340,000;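 active means inhibition above the mean over all tested compounds plus 3 SD, cut at about 21% in these data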;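 further: 0% = DMSO only wells and 100% = clavulanate BLA inhibitor control wells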
Starred values were filed as active, the others as inactive; . = not tested or not shown. This excerpt belongs to a sample that is enriched for hits.

SMILES	CHOP UPR activ	UPR XBP1 act	CHOP inhibitor	NOD2-RIPK2 inh	TLR4 MyD88 comp	TLR9-MyD88 block
O=C(O)c1cc(N2CCCCC2)ccn1	.	.	.	1	.	-3
CCCCCCn1c(SCC(=O)Nc2cc(C)on2)nc2ccccc2c1=O	5	-1	75*	-10	14	-5
O=c1ccc2ccc(O[C@@H]3O[C@H](CO)[C@@H](O)[C@H](O)[C@H]3O)c(O)c2o1	-2	-3	.	11	.	-4
O=C(Cc1c(Cl)cccc1Cl)NCCc1ccc(Cl)cc1	2	-3	75*	5	-3	0
N#Cc1ccsc1NC(=O)CN1CCN(Cc2ccccc2)CC1	0	4	5	4	2	3
O=C(c1ccccc1)c1c[nH]c(C(=O)C(Cl)(Cl)Cl)c1	0	-2	19	-2	18	6
Cc1ccc(N(CC(O)CON=C2c3ccccc3-c3ccccc32)S(C)(=O)=O)cc1 (stereo not given)	-1	-3	91*	-2	4	-1
Cc1cccc(C=Nc2ccc3c4c(cccc24)CC3)c1O	3	2	-6	16	7	-4
CCOC(=O)N1CCN(S(=O)(=O)c2ccc3[nH]c(=O)oc3c2)CC1	1	-3	-5	3	.	-10
CCc1c(C)[nH]c(C(=O)OCc2ccccc2)c1C	.	.	79*	0	-8	-4
C=CCSc1n[nH]c(-c2ccc(OCCC)cc2)n1	2	2	49	-8	-9	-7
O=C(NCc1ccccc1)N1CCN(c2ccc(Cl)c(Cl)c2)CC1	-1	3	76*	-7	-7	6
CCOC(=O)c1ccccc1NC(=O)c1ccc(NS(C)(=O)=O)cc1	-1	6	80*	-6	-2	4
Cc1ccc(CN=c2c([N+](=O)[O-])nn(-c3cccc(Cl)c3)n2O)cc1	-1	-1	84*	6	-7	2
COc1ccc(/C=C/C(=O)Nc2sc(Cc3ccccc3)c(C)c2C(N)=O)cc1	6	6	75*	-4	5	3
O=C(NC(NNc1ccc([N+](=O)[O-])cc1)(C(F)(F)F)C(F)(F)F)c1ccc(Cl)cc1	-2	1	79*	-7	-4	-2
Cc1cccc(C)c1NC(=O)CN1CCN(C(=O)c2cc(C3CC3)nn2-c2ccccc2)CC1	.	.	.	-10	.	0
Cc1ccnc2nc(C(=O)OCC(=O)N(C)C3CCCCC3)nn12	.	.	.	5	.	1
CC(C)CC(=O)CN1C(=O)C2(OCCO2)c2ccccc21	-2	-1	75*	-4	-13	-1
CCCCNc1oc(-c2ccc(OC)cc2)nc1S(=O)(=O)c1ccccc1	1	-1	72*	-1	10	-4
CC(C)n1nnnc1C1c2ccccc2C(=O)N1Cc1cccc(F)c1 (stereo not given)	.	.	.	-2	.	.
Cc1nn(Cc2c(F)c(F)c(F)c(F)c2F)c(C)c1NC(=O)c1ccc(COc2ccc(Cl)cc2Cl)o1	4	1	70*	-6	16	-4
CCOC(=O)c1c[nH]c(=S)n(-c2ccccc2)c1=O	0	3	.	-13	.	-5
CC(C)(C)C1CCC(=NOC(=O)c2ccc(F)cc2)CC1 (stereo not given)	0	-2	82*	5	8	-4
CN1C(=O)c2ccccc2Cc2c(NCc3ccccc3)ncnc21	.	.	.	-6	.	8
SMILES	CHOP UPR activ	UPR XBP1 act	CHOP inhibitor	NOD2-RIPK2 inh	TLR4 MyD88 comp	TLR9-MyD88 block
COc1ccc(/C=N/NC(=O)C2c3ccccc3-c3ccccc32)cc1	-2	-2	80*	-18	-14	3
CCC(=O)n1nc(-c2ccc(Cl)cc2)nc1SC	6	4	19	0	-10	-3
Cc1nc2oc3c(=O)[nH]cnc3c2c2c1COC(C)(C)C2	-1	-4	-17	5	.	2
Cc1ccccc1Nc1ncnc2c1cnn2-c1ccccc1	5	4	73*	-4	6	8
CCOC(=O)C1=C(C)N(C)C(C)=C(C(=O)OCC)C1c1ccncc1	-1	-3	-4	9	5	-7
CCC(=O)N1CCCC1(C)C(=O)Nc1cccc(Oc2ccccc2)c1 (stereo not given)	.	.	.	-15	.	.
CCCN(CCC)S(=O)(=O)c1ccc(C(=O)Nc2nnc(CSC)o2)cc1	3	1	14	-4	-12	-5
Fc1cccc(C2CC(c3cccc(Br)c3)Nc3nnnn32)c1 (stereo not given)	-1	-2	83*	-2	4	-1
S=C(NCCC1=CCCCC1)Nc1ccc(Cl)cc1	4	-1	81*	2	-10	-11
O=C1CC(O)(C(F)(F)F)Oc2c1ccc1ccccc21 (stereo not given)	0	2	89*	-5	-8	8
O=c1oc2ccccc2cc1-c1nc2c(s1)CCCC2	-4	-3	96*	3	-17	0
O=C(O)c1ccc(Nc2nc3c(s2)CCCC3)cc1	-9	-7	91*	1	-5	1
COc1cc(NC(=O)C(=O)NNC(=O)C2CCCCC2)c(OC)cc1Cl	1	1	85*	8	-1	-12
CCC/C=C/c1ccc(CN2C(C(C)C)C(=O)N(Cc3cn(CC4CCCCC4)nn3)CCS2(=O)=O)cc1 (stereo not given)	.	.	.	-7	.	-9
O=C(NC1=C(NC2CCS(=O)(=O)C2)C(=O)c2ccccc2C1=O)c1ccccc1 (stereo not given)	3	12	102*	-1	7	-5
NC(=S)n1[nH]c(-c2ccc([N+](=O)[O-])cc2)c(N=Nc2ccccc2[N+](=O)[O-])c1=O	.	.	85*	-3	5	-4
O=C(N/C(=C/c1cccc(Br)c1)C(=O)N1CCOCC1)c1ccco1	.	.	.	0	.	-6
FC(F)(F)c1nc(N2CCCC2)ncc1-c1nnnn1-c1ccccc1	2	0	72*	3	4	-7
